Kir21 block = blocks the mouse Kir2.1 inward-rectifier potassium channel; actives 0.85% (n = 310,000); AID 1672; B-score at 10 µM; HEK293-Kir2.1, FluxOR thallium flux fluorescence; hits give low values; P35561;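 active means fluorescence ratio B-score at or below minus 3 SD of library scores, with starting-brightness B-score within 2 SD, cut at about -4.2 in these data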;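 further: channel flux triggered by added potassium and thallium sulfate stimulus; B-score of peak minus minimum fluorescence over baseline after thallium stimulus; more negative B-score means stronger Kir2.1 block with less thallium influx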
KCNK3 inh = human KCNK3 channel inhibition, primary screen; O14649; CHO-KCNK3 thallium flux, FluxOR fluorescence; hits give low values; B-score at 10 µM; actives 0.84% (n = 340,000); AID 602410;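 active means B-score under library mean minus 4 SD, starting fluorescence ratio at most library mean plus 5 SD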;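 further: more negative B-score means stronger inhibition of thallium flux through KCNK3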
hERG rescue = compounds protecting human hERG from proarrhythmic drug block | CHO-hERG, FluxOR thallium flux, dofetilide IC70 present | actives 0.51% (n = 310,000) | activation (rescue from dofetilide block), less the hit threshold, % at 10 µM | Q12809;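 active means activation above the mean of controls blocked by dofetilide plus 5 SD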;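 further: thallium influx through hERG after potassium depolarization seen as dye fluorescence rise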
Target sequence (Q12809 whole entry, looked up): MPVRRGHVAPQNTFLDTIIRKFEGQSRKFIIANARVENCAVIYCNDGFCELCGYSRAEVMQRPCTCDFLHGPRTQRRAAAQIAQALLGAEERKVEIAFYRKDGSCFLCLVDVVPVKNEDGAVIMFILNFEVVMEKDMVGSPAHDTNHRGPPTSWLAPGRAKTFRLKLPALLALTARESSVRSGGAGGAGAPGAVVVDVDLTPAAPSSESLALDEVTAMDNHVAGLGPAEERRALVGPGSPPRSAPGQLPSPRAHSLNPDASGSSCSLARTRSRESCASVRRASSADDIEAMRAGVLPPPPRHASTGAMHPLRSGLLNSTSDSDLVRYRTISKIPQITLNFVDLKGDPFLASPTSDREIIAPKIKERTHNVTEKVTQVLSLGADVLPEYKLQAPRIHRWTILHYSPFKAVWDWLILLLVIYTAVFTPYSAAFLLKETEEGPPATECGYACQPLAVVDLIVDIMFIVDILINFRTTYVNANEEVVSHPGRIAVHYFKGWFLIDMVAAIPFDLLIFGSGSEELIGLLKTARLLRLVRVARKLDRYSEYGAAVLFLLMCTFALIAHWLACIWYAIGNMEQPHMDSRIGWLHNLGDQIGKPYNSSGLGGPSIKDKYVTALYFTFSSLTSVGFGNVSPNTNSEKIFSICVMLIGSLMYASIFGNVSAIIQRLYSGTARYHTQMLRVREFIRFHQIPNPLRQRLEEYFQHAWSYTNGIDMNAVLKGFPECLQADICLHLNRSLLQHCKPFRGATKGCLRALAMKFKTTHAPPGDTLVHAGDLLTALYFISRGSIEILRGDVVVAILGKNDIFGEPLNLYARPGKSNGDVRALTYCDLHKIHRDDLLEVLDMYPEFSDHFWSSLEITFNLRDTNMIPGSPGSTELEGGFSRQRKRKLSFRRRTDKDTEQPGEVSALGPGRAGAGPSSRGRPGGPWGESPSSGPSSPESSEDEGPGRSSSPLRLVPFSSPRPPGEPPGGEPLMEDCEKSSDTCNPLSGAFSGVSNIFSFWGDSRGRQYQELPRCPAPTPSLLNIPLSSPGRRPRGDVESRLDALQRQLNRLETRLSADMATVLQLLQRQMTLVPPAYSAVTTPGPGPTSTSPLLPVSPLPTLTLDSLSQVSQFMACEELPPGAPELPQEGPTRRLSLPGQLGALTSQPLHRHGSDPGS
KCNQ1 act = potentiators or activators of human KCNQ1 potassium channel. actives 0.35% (n = 310,000). CHO-K1 KCNQ1, thallium flux FluxOR fluorescence; hits give high values. B-score at 10 µM. AID 2648. P51787;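 active means fluorescence ratio B-score, a plate-corrected score, at least three library SD, with initial intensity B-score within 5 SD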
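assay system = CHO-K1 cells stably expressing KCNQ1 | medium = assay buffer, equal DMSO in all wells | timing = 37 °C overnight plating, 90-min dark dye load, 20-min compound pretreatment | measured by = kinetic FluxOR thallium fluorescence, 10-s 1-Hz baseline, 110-s post-stimulus read | measure = fluorescence change relative to baseline, converted to B score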
KCNK9 inh-1 = blocks the human KCNK9 two-pore domain potassium channel; Q9NPC2; HEK293 KCNK9, FluxOR thallium flux fluorescence; hits give low values; B-score at 10 µM; actives 1.2% (n = 310,000);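 active means ratio B-score over 3 SD below the library mean, with starting fluorescence within 5 SD of its mean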;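 further: negative B-score means less thallium flux so channel inhibition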
KCNQ1 inh = human KCNQ1 channel inhibition; CHO-K1 KCNQ1, FluxOR thallium flux fluorescence; hits give high values; B-score at 10 µM; actives 1.3% (n = 310,000); AID 2642;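 active means compounds whose thallium flux B-score, printed positive for inhibition, exceeds three library SD while starting fluorescence stays within three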;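 further: channel opened by potassium depolarization with thallium stimulus after 20 min compound exposure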
hERG ctr = counter-screen for Kir2.1 inhibitors: effect on human hERG; AID 2236; actives 20% (n = 320); inhibition, % at 10 µM; hERG-expressing cells, thallium flux; shares compounds with Kir21 block;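 further: host cells are CHO cells stably expressing hERG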
KCNK9 inh-2 = tests whether Kir2.1 inhibitors also affect human KCNK9 | shares compounds with Kir21 block | KCNK9-expressing cells, ion flux inhibition | inhibition, % at 10 µM | actives 5% (n = 320) | AID 2329
Kir21 ephys inh = blocks mouse Kir2.1 current in automated electrophysiology | shares compounds with Kir21 block | Kir2.1 cells, automated patch-clamp current inhibition | actives 71% (n = 320) | AID 463252 | inhibition, % at 25 µM
KCNQ1 block val = human KCNQ1 channel inhibition, validation assay. shares compounds with KCNQ1 inh. KCNQ1 cell line, FluxOR thallium flux fluorescence. actives 93% (n = 1,600). inhibition, % at 10 µM;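 active means primary screen active, with duplicate mean exceeding buffer control mean plus 3 SD of buffer wells, cut at about 28% in these data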;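 further: 0% = buffer control ratio and 100% = XE991 inhibitor control ratio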
CHO Tl flux = KCNQ1 inhibitor counter-screen hit in parental CHO cells | shares compounds with KCNQ1 inh | parental CHO-K1, FluxOR thallium flux fluorescence ratio; hits give low values; zero means no signal rise above baseline | fluorescence ratio (Tl flux) at 10 µM | actives 21% (n = 1,600) | AID 588366;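 active means mean of duplicate thallium-flux fluorescence ratios in parental host cells more than 5 SD below the buffer control mean, cut at about 0.38 in these data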;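 further: ratio is peak minus minimum fluorescence divided by baseline fluorescence; actives read low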
KCNQ1 ephys val = blocks human KCNQ1 current in automated patch clamp. shares compounds with KCNQ1 inh. KCNQ1-CHO cells. calls only at 10 µM. actives 20% (n = 490). AID 624120;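 active means KCNQ1 current drop exceeding 3 SD of negative control wells, seen in both duplicate runs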;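 further: steady state current during a 2 s step from -80 to +40 mV; negative values mean current inhibition and positive values mean potentiation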
KCNQ2 inh = KCNQ1 inhibitor that also blocks rat KCNQ2 channel. shares compounds with KCNQ1 inh. KCNQ2 cells, FluxOR thallium flux fluorescence. inhibition, % at 10 µM. actives 71% (n = 1,600). AID 651746;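 active means mean percent inhibition of the KCNQ2 thallium signal more than 5 SD above the buffer-only control wells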;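 further: KCNQ2 expressed in CHO cells; 0% = buffer control wells and 100% = XE-991 inhibitor control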
KCNQ1-KCNE1 inh = human KCNQ1/KCNE1 inhibition in KCNQ1 specificity screen. KCNQ1/KCNE1 cells, FluxOR thallium flux fluorescence. actives 77% (n = 1,600). shares compounds with KCNQ1 inh. inhibition, % at 10 µM;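 active means mean percent inhibition of duplicate wells above the buffer-only control mean plus 3 SD of those controls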;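 further: 0% = buffer only wells and 100% = XE-991 inhibitor control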
KCNK3 confirm = confirmation of human KCNK3 two-pore domain potassium channel inhibitors. shares compounds with KCNK3 inh. CHO-KCNK3 thallium flux, FluxOR fluorescence; 0% buffer, 100% carvedilol maximal block. ratio percent of control, % at 10 µM. actives 99% (n = 2,400);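 active means ratio percent of control, averaged over triplicates, above buffer control mean plus 5 SD, cut at about 64% in these data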;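 further: ratio is the fluorescence rise from min to max over baseline after thallium stimulus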
KCNK3 noninduced = KCNK3 inhibitor counter-screen hit in non-induced cells. shares compounds with KCNK3 inh. non-induced KCNK3 parental cells, FluxOR thallium flux; hits give low values. thallium flux ratio (lower = more inhibition) at 10 µM. actives 40% (n = 2,400);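 active means thallium flux ratio, averaged over three wells, more than 5 SD below the buffer control mean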;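 further: host cells are CHO cells without KCNK3 induction; ratio is peak minus trough fluorescence over baseline then normalized to buffer controls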
* hit, by the source's call. An excerpt weighted towards active compounds, which were near 3.7% of everything screened. Unless noted, how the calls were made is not given here.

Cc1cc(OCC(=O)Nc2ccncc2)c(C)cc1Br was read as Kir21 block -0.47, KCNK3 inh -9.2*, hERG rescue -16, KCNQ1 act inactive, KCNK9 inh-1 inactive, KCNQ1 inh 8*, KCNQ1 block val 132*, CHO Tl flux 0.49, KCNQ1 ephys val inactive, KCNQ2 inh 108%*, KCNQ1-KCNE1 inh 44%*, KCNK3 confirm 122* and KCNK3 noninduced inactive.
Screening COC(=O)/C(=C\c1cc(OC)c(OC)c(OC)c1)c1nc2ccccc2[nH]1 returned Kir21 block -1.3, KCNK3 inh inactive, hERG rescue -8, KCNQ1 act inactive, KCNK9 inh-1 inactive and KCNQ1 inh inactive.
`FC(F)(F)c1ccc(Oc2ccccc2Cl)nc1` gave Kir21 block -0.22, KCNK3 inh inactive, hERG rescue -6, KCNQ1 act inactive, KCNK9 inh-1 inactive and KCNQ1 inh inactive.
Screening CC(=O)NCCc1ccc(S(=O)(=O)Nc2ccc(NC(=O)c3ccc(F)cc3)cc2)cc1 returned Kir21 block 1.5, KCNK3 inh inactive, hERG rescue -9, KCNQ1 act inactive, KCNK9 inh-1 inactive and KCNQ1 inh inactive.
CC(=O)c1ccc(S(=O)(=O)N2CCN(C(=O)CCC3CCCC3)CC2)cc1 was read as KCNK3 inh inactive.
O=C(CSCc1ccc(Cl)cc1)NN=C1CCCCCC1 was read as Kir21 block -2.9, KCNK3 inh inactive, hERG rescue 0, KCNQ1 act inactive, KCNK9 inh-1 inactive and KCNQ1 inh inactive.
Screening C=CCc1ccc(OCC(O)CN2CCc3ccccc3C2)c(OC)c1 (stereo unspecified) returned Kir21 block -5.8*, KCNK3 inh -9*, hERG rescue -11, KCNQ1 act inactive, KCNK9 inh-1 inactive, KCNQ1 inh inactive, hERG ctr 56%*, KCNK9 inh-2 inactive, Kir21 ephys inh 25%*, KCNK3 confirm 103* and KCNK3 noninduced 0.14*.
CCN(CC)S(=O)(=O)c1cc(NC(=O)C2CCN(c3ncnc4sc(C)c(C)c34)CC2)ccc1Cl was read as Kir21 block 1.3, KCNK3 inh -9.6*, hERG rescue -17, KCNQ1 act inactive, KCNK9 inh-1 inactive, KCNQ1 inh 6*, KCNQ1 block val 58*, CHO Tl flux 0.46, KCNQ2 inh 72%*, KCNQ1-KCNE1 inh 95%*, KCNK3 confirm 102* and KCNK3 noninduced 0.16*.
Screening CCOc1ccc(-n2cc(-c3ccccc3)c3c(N4CCOCC4)ncnc32)cc1 returned Kir21 block 0.27, KCNK3 inh inactive, hERG rescue -14, KCNQ1 act inactive, KCNK9 inh-1 inactive and KCNQ1 inh inactive.
`CC(C)CN(C(=O)c1ccc(N2CCCC2=O)cc1)c1c(N)n(Cc2ccccc2)c(=O)[nH]c1=O` gave KCNK3 inh inactive.
Cc1noc(C)c1COC(=O)CCN1c2ccccc2Sc2ccccc21 was read as Kir21 block -7.3*, KCNK3 inh -9.7*, hERG rescue -9, KCNQ1 act inactive, KCNK9 inh-1 inactive, KCNQ1 inh inactive, hERG ctr inactive, KCNK9 inh-2 inactive, Kir21 ephys inh 10%*, KCNK3 confirm 126* and KCNK3 noninduced 0.14*.
`CC(C)(C)c1ccc(OCC(=O)Nc2ccncc2)c(Br)c1` gave Kir21 block 0.95, KCNK3 inh -8.8*, hERG rescue -18, KCNQ1 act inactive, KCNK9 inh-1 inactive, KCNQ1 inh 19*, KCNQ1 block val 142*, CHO Tl flux 0.42, KCNQ1 ephys val inactive, KCNQ2 inh inactive, KCNQ1-KCNE1 inh 74%*, KCNK3 confirm 138* and KCNK3 noninduced 0.12*.
Screening O=C(COc1ccc(Nc2ccccc2)cc1)Nc1ccncc1 returned Kir21 block -1.3, KCNK3 inh inactive, hERG rescue -21, KCNQ1 act inactive, KCNK9 inh-1 inactive, KCNQ1 inh 8*, KCNQ1 block val 94*, CHO Tl flux 0.54, KCNQ2 inh inactive and KCNQ1-KCNE1 inh inactive.
Screening O=C(O)C1C2C=CC(O2)C1C(=O)Nc1cccc(C(F)(F)F)c1 (stereo unspecified) returned Kir21 block 1.6, KCNK3 inh inactive, hERG rescue -6, KCNQ1 act inactive, KCNK9 inh-1 inactive and KCNQ1 inh inactive.
For Cc1sc2ncnc(N3CCC(C(=O)Nc4cc(Cl)ccc4Cl)CC3)c2c1C the results were Kir21 block 0.15, KCNK3 inh -10*, hERG rescue -15, KCNQ1 act inactive, KCNK9 inh-1 inactive, KCNQ1 inh 11*, KCNQ1 block val 71*, CHO Tl flux 0.46, KCNQ2 inh 123%*, KCNQ1-KCNE1 inh 99%*, KCNK3 confirm 127* and KCNK3 noninduced 0.13*.

High-throughput results from PubChem BioAssay.
